Experiment [1] concerns the target yeast α-glucosidase. Conditions: ref Suttithumsatid and co-workers, 2022; cited from earlier work.
The target in experiment [2] is rat intestinal sucrase (Rattus norvegicus, UniProt P23739). The experiment in a line: Kinetic study of α-glucosidase inhibition. It counts as biochemical. In short, it runs like this: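 Test compound in phosphate buffer pH 6.9 with rat intestinal α-glucosidase. Sucrose was varied over 20–100 mM, with and without inhibitor, and incubated at 37 °C for 40 min. […] Lineweaver–Burk plots gave the inhibition type. Secondary plots of slopes and intercepts against inhibitor concentration gave Ki and Ki′.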
Sequence of rat intestinal sucrase (P23739 whole entry): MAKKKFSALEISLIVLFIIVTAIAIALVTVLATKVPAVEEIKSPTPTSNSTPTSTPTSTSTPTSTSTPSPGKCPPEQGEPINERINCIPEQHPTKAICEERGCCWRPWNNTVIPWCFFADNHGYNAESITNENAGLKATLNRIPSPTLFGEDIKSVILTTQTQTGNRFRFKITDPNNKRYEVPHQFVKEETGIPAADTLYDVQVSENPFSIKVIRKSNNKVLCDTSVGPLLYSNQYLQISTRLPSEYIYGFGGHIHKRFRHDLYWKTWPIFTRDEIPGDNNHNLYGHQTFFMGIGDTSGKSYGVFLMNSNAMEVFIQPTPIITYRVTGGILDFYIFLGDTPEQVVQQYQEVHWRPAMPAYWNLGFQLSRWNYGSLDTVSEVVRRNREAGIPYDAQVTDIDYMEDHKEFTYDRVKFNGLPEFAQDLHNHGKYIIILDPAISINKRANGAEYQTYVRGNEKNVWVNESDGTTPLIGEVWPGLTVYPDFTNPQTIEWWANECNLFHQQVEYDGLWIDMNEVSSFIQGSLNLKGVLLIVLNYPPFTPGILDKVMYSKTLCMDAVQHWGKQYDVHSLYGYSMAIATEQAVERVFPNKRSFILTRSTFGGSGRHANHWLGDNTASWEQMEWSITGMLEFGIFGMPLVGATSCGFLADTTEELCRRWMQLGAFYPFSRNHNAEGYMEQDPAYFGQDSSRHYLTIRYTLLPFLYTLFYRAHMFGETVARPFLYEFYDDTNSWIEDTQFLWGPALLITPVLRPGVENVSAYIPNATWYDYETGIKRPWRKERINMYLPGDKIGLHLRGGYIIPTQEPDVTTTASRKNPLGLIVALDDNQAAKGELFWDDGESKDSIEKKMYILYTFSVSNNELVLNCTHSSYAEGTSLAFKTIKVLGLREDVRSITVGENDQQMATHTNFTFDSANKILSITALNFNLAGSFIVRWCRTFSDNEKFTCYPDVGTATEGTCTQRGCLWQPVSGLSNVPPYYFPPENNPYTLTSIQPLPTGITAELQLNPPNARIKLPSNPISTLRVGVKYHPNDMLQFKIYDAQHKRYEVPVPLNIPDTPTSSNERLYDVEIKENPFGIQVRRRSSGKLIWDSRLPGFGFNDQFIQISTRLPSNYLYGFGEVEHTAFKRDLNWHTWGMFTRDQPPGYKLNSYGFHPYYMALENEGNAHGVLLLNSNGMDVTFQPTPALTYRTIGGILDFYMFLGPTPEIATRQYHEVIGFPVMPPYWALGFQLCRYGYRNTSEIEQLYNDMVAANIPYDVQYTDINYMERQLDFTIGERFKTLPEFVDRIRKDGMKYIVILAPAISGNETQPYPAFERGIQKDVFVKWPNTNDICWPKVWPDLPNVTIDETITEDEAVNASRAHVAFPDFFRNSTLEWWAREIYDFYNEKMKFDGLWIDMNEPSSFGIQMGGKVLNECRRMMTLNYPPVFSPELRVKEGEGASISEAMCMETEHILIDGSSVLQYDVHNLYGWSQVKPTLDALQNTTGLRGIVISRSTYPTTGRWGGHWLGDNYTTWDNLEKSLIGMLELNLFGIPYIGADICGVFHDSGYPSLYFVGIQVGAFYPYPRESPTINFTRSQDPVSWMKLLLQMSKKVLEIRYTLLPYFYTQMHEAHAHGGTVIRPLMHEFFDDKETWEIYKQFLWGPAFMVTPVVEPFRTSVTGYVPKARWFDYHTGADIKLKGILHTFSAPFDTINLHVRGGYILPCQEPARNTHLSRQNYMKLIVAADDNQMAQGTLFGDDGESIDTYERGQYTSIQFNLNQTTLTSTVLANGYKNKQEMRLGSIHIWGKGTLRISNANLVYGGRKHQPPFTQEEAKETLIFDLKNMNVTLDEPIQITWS

Experiment [3] concerns rat intestinal maltase. The experiment in a line: Kinetic study of α-glucosidase inhibition. It counts as biochemical. A digest of the protocol: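 Rat intestinal α-glucosidase with test compound in phosphate buffer pH 6.9. Maltose was varied over 2–10 mM, with and without inhibitor, and the mixture was incubated at 37 °C for 10 min. […] Inhibition type came from Lineweaver–Burk plots. Ki and Ki′ came from secondary plots of slopes and intercepts versus inhibitor concentration.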

The mark [4] stands for this setting: dissociation constant of ESI complex, secondary plots.

Data on 2 compounds can be found in article PMC12371875 (Journal of Agricultural and Food Chemistry, 2025).

Structures are written as SMILES. In brackets after ≈: the same amount, converted by molar mass.

As to `C=C(C)[C@@H]1CCC(C)=C[C@H]1c1c(O)cc(CCCCC)cc1O` [CBD], the “IC50, yeast α-glucosidase inhibition” value in experiment [1] was 5.5 µg/mL (≈ 17.5 µM).
Turning to `CCCCCc1cc(O)c2c(c1)OC(C)(C)c1ccc(C)cc1-2` [Compound 15, cannabinol], the “Inhibition type, sucrase” value in experiment [2] (Lineweaver–Burk plots, sucrose 20–100 mM) is recorded as “Uncompetitive”. In addition, the “Ki′, sucrase” value in experiment [2] (setting [4]) worked out at 434.8 µM. Moreover, the “Inhibition type, maltase” value in experiment [3] (Lineweaver–Burk plots, maltose 2–10 mM) is “Uncompetitive”. Further, in experiment [3] (setting [4]), the “Ki′, maltase” value is 196.4 µM.
